From ChEMBL document CHEMBL1949496, “Synthesis of [¹⁸F]-labeled (2-(2-fluoroethoxy)ethyl)triphenylphosphonium cation as a potential agent for myocardial imaging using positron emission tomography” (Bioorg Med Chem Lett, 2012)

What was measured:
Kidney [1] = test: Biodistribution in BALB/c mouse kidney at 7.4 MBq, iv after 30 mins by gamma counting; type: ADME, organism-based; settings: in vivo, 0.5 h
In short: (§1)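 Tracer given intravenously to BALB/c mice; animals sampled at 10, 30, 60 and 120 min after injection. Organ radioactivity expressed as percentage of injected dose per gram of tissue (% ID/g), n = 12.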

Muscle tissue [2] = test: Biodistribution in BALB/c mouse normal muscle at 7.4 MBq, iv after 30 mins by gamma counting; type: ADME, organism-based; settings: in vivo, 0.5 h; in short: as §1
Intestine = test: Biodistribution in BALB/c mouse intestine at 7.4 MBq, iv after 10 mins by gamma counting; type: ADME, organism-based; settings: in vivo; in short: as §1
Muscle tissue [3] = test: Biodistribution in BALB/c mouse normal muscle at 7.4 MBq, iv after 10 mins by gamma counting; type: ADME, organism-based; settings: in vivo; in short: as §1
Lung [4] = test: Biodistribution in BALB/c mouse lung at 7.4 MBq, iv after 30 mins by gamma counting; type: ADME, organism-based; settings: in vivo, 0.5 h; in short: as §1
Kidney [5] = test: Biodistribution in BALB/c mouse kidney at 7.4 MBq, iv after 60 mins by gamma counting; type: ADME, organism-based; settings: in vivo, 1 h; in short: as §1
Nucleic Acid [6] = test: Ratio of drug level in BALB/c mouse heart to lung at 7.4 MBq, iv after 60 mins by gamma counter; type: ADME, organism-based; settings: in vivo, 1 h
In short: (§2)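 Normal BALB/c mice were given the 18F tracer by i.v. injection. Tissues were sampled at 10, 30, 60 and 120 min. Activity is expressed as % injected dose per gram of tissue (n = 12), and organ ratios were taken from these values.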

Nucleic Acid [7] = test: Ratio of drug level in BALB/c mouse heart to liver at 7.4 MBq, iv after 60 mins by gamma counter; type: ADME, organism-based; settings: in vivo, 1 h; in short: as §2
Kidney [8] = test: Biodistribution in BALB/c mouse kidney at 7.4 MBq, iv after 120 mins by gamma counting; type: ADME, organism-based; settings: in vivo, 2 h; in short: as §1
Stomach [9] = test: Biodistribution in BALB/c mouse stomach at 7.4 MBq, iv after 60 mins by gamma counting; type: ADME, organism-based; settings: in vivo, 1 h; in short: as §1
H9c2 [10] = test: Cellular uptake in rat H9c2 cells after 0.5 hrs by gamma counting; type: ADME, cell-based; settings: h9c2, 0.5 h
In short: (§3)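 Radiotracer incubated with H9c2 cells at 37 °C for 0.5, 1 or 2 h. Uptake expressed as percentage of applied radioactivity; means ± SD of three measurements.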

Kidney [11] = test: Biodistribution in BALB/c mouse kidney at 7.4 MBq, iv after 10 mins by gamma counting; type: ADME, organism-based; settings: in vivo; in short: as §1
Liver = test: Biodistribution in BALB/c mouse liver at 7.4 MBq, iv after 60 mins by gamma counting; type: ADME, organism-based; settings: in vivo, 1 h; in short: as §1
Blood [12] = test: Biodistribution in BALB/c mouse blood at 7.4 MBq, iv after 120 mins by gamma counting; type: ADME, organism-based; settings: in vivo, 2 h; in short: as §1
Nucleic Acid [13] = test: Ratio of drug level in BALB/c mouse heart to lung at 7.4 MBq, iv after 10 mins by gamma counter; type: ADME, organism-based; settings: in vivo; in short: as §2
Nucleic Acid [14] = test: Ratio of drug level in BALB/c mouse heart to liver at 7.4 MBq, iv after 30 mins by gamma counter; type: ADME, organism-based; settings: in vivo, 0.5 h; in short: as §2
Blood [15] = test: Biodistribution in BALB/c mouse blood at 7.4 MBq, iv after 10 mins by gamma counting; type: ADME, organism-based; settings: in vivo; in short: as §1
Nucleic Acid [16] = test: Ratio of drug level in BALB/c mouse heart to blood at 7.4 MBq, iv after 120 mins by gamma counter; type: ADME, organism-based; settings: other tissue, 2 h; in short: as §2
Stomach [17] = test: Biodistribution in BALB/c mouse stomach at 7.4 MBq, iv after 10 mins by gamma counting; type: ADME, organism-based; settings: in vivo; in short: as §1
Pancreas = test: Biodistribution in BALB/c mouse pancreas at 7.4 MBq, iv after 10 mins by gamma counting; type: ADME, organism-based; settings: in vivo; in short: as §1
Bone = test: Biodistribution in BALB/c mouse bone at 7.4 MBq, iv after 10 mins by gamma counting; type: ADME, organism-based, Bone element; settings: in vivo; in short: as §1
Lung [18] = test: Biodistribution in BALB/c mouse lung at 7.4 MBq, iv after 60 mins by gamma counting; type: ADME, organism-based; settings: in vivo, 1 h; in short: as §1
Blood [19] = test: Biodistribution in BALB/c mouse blood at 7.4 MBq, iv after 60 mins by gamma counting; type: ADME, organism-based; settings: in vivo, 1 h; in short: as §1
H9c2 [20] = test: Cellular uptake in rat H9c2 cells after 0.5 to 2 hrs by gamma counting in presence of CCCP; type: ADME, cell-based
In short: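 H9c2 cells incubated with radiotracer at 37 °C for 0.5, 1 or 2 h in the presence of 0.5 µM protonophore CCCP, which abolishes mitochondrial membrane potential. Uptake expressed as percentage of applied radioactivity; means ± SD of three measurements.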

Nucleic Acid [21] = test: Ratio of drug uptake in rat H9c2 cells to mouse NIH3T3 cells after 0.5 to 2 hrs by gamma counting; type: ADME, cell-based
H9c2 [22] = test: Cellular uptake in rat H9c2 cells after 2 hrs by gamma counting; type: ADME, cell-based; settings: h9c2, 2 h; in short: as §3
Spleen [23] = test: Biodistribution in BALB/c mouse spleen at 7.4 MBq, iv after 120 mins by gamma counting; type: ADME, organism-based; settings: in vivo, 2 h; in short: as §1
Nucleic Acid [24] = test: Ratio of drug level in BALB/c mouse heart to liver at 7.4 MBq, iv after 120 mins by gamma counter; type: ADME, organism-based; settings: in vivo, 2 h; in short: as §2
Spleen [25] = test: Biodistribution in BALB/c mouse spleen at 7.4 MBq, iv after 30 mins by gamma counting; type: ADME, organism-based; settings: in vivo, 0.5 h; in short: as §1
Blood [26] = test: Biodistribution in BALB/c mouse blood at 7.4 MBq, iv after 30 mins by gamma counting; type: ADME, organism-based; settings: in vivo, 0.5 h; in short: as §1
Spleen [27] = test: Biodistribution in BALB/c mouse spleen at 7.4 MBq, iv after 10 mins by gamma counting; type: ADME, organism-based; settings: in vivo; in short: as §1

Structure (SMILES): [18F]CCOCC[P+](c1ccccc1)(c1ccccc1)c1ccccc1
- Drug uptake (Kidney [1]): 23.67 % ID/g
- Drug uptake (Muscle tissue [2]): 5.27 % ID/g
- Drug uptake (Intestine): 9.14 % ID/g
- Drug uptake (Muscle tissue [3]): 6.46 % ID/g
- Drug uptake (Lung [4]): 5.18 % ID/g
- Drug uptake (Kidney [5]): 16.86 % ID/g
- Ratio (Nucleic Acid [6]): 5.05
- Ratio (Nucleic Acid [7]): 9.87
- Drug uptake (Kidney [8]): 9.28 % ID/g
- Drug uptake (Stomach [9]): 4.72 % ID/g
- Drug uptake (H9c2 [10]): 0.47%
- Drug uptake (Kidney [11]): 36.05 % ID/g
- Drug uptake (Liver): 2.03 % ID/g
- Drug uptake (Blood [12]): 0.24 % ID/g
- Ratio (Nucleic Acid [13]): 4.58
- Ratio (Nucleic Acid [14]): 8.05
- Drug uptake (Blood [15]): 0.64 % ID/g
- Ratio (Nucleic Acid [16]): > 102
- Drug uptake (Stomach [17]): 3.75 % ID/g
- Drug uptake (Pancreas): 8.8 % ID/g
- Drug uptake (Bone): 3.37 % ID/g
- Drug uptake (Lung [18]): 4.01 % ID/g
- Drug uptake (Blood [19]): 0.23 % ID/g
- Drug uptake (H9c2 [20]): Not Active
- Ratio (Nucleic Acid [21]): 2
- Drug uptake (H9c2 [22]): 0.68%
- Drug uptake (Spleen [23]): 1.23 % ID/g
- Ratio (Nucleic Acid [24]): 19.16
- Drug uptake (Spleen [25]): 2.81 % ID/g
- Drug uptake (Blood [26]): 0.22 % ID/g
- Drug uptake (Spleen [27]): 3.35 % ID/g
